# Screening data: PubChem, several laboratories
# Most compounds without a hit are left out; they make up all but 2.4% or so of the library.
# Insulin prom up: insulin promoter activators in MIN6 cells, imaging, high-content screening, mouse beta cells; MIN6 insulin promoter-GFP reporter; hits give high values; z-score at 5 µM; 190,000 compounds, 0.3% hits;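 active = z-score above 3 at 5 µM with at least 500 cells counted in the well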
# Calb FLC: C. albicans growth inhibition with fluconazole, primary screen, CaCi-2 strain, Alamar Blue fluorescence | C. albicans CaCi-2 + fluconazole, 48 h | growth inhibition, % (no concentration beside the values) | 300,000 compounds, 0.57% hits | AID 1979, 2009;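 active = growth inhibition above about 58% in most replicates, limit read from the data, passing the limit was not always enough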;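 also: all wells also contain fluconazole at 8 µg/ml as a sub-toxic cotreatment; 0% = median of DMSO wells and 100% = median of geldanamycin control wells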
# beta cell repl: inducers of MIN6 beta-cell proliferation, primary screen, ATP luminescence, uHTS; MIN6 cells proliferation, ATPlite luminescence, 48 h; cells starved in 0.2% serum; 100% = growth in 10% serum; proliferation, % at 10 µM; 330,000 compounds, 0.29% hits; AID 2380, 2010;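 active = compounds whose signal lies at least 3.5 SD above the mean of all wells on their plate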;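 also: 0% = DMSO-treated cells in low-serum medium and 100% = 10% serum control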
# SR-BI uptake up: activators of SR-BI mediated DiI-HDL uptake, primary screen, ldlA[mSR-BI] CHO cells, DiI fluorescence; 3 h; 100 = double the neutral-control signal; activation, % at 12.5 µM; 320,000 compounds, 0.096% hits; AID 504775, 2011;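 active = mean replicate activation of at least 60% and every replicate at or above 60%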;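 also: 0% = median plate neutral-control signal and 100% = twice that signal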
#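 Assay system: LDL receptor-deficient CHO ldlA cells overexpressing murine SR-BI / Medium: BSA-supplemented, HEPES-buffered Ham's F12, pH 7.4 / Probe or stimulus: DiI-labelled HDL at 10 µg/mL final / Timing: compound with DiI-HDL co-incubation, 3 h at 37 °C / Technique: bottom-read cell fluorescence after medium removal, ex 550/em 595 nm / Measure: HDL uptake via cellular fluorescence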
# HTR2A ag: mouse Htr2a agonists via beta-arrestin recruitment, primary screen, cell-based, luminescence; activation, % at 7.6 µM; CHO-K1 mHTR2A beta-arrestin complementation; percent of 30 µM serotonin response; 5-hydroxytryptamine receptor 2A (Mus musculus), P35363; 360,000 compounds, 0.66% hits; AID 624169, 2012;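 active = activation above a run cutoff, the mean activation of all tested compounds plus 3 SD, cut at about 14% in these data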;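 also: 0% = plate median of compound wells and 100% = 30 µM serotonin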
# SR-BI HDL uptake: inhibitors of SR-BI mediated HDL lipid uptake, primary screen, ldlA[mSR-BI] cells, fluorescence, single point | Scavenger receptor class B member 1 (Mus musculus), Q61009 | ldlA[mSR-BI] CHO cells, DiI-HDL uptake fluorescence, 3 h | inhibition, % at 12.5 µM | 320,000 compounds, 0.96% hits;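 active = mean replicate inhibition of at least 70% and a set share of replicates each scoring 70 or more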;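 also: 0% = median of neutral control wells and 100% = median of positive control wells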
# MOR ag counter: OPRM1 agonists via beta-arrestin recruitment, confirmation, counter-screen for mouse HTR2A agonist project, cell-based, luminescence, single concentration; shares compounds with HTR2A ag; U2OS OPRM1 beta-arrestin PathHunter; DMSO 0%, DAMGO 9.3 µM 100%; activation, % at 9.3 µM; 2,300 compounds, 5.3% hits;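 active = mean activation above the mean of DMSO-only wells plus 3 SD, cut at about 0.5% in these data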
# Target sequence (P35372 whole entry, looked up): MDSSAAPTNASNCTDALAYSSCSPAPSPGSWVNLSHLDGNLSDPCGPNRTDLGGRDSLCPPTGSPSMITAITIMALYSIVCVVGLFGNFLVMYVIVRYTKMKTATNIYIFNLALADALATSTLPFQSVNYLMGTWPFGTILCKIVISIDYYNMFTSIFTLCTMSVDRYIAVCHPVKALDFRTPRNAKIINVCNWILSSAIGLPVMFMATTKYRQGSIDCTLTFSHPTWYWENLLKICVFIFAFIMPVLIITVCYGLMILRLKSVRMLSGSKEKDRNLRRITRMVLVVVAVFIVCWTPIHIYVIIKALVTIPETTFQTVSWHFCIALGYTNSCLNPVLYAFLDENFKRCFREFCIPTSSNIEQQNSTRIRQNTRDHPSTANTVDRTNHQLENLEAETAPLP
# m5-HT2A ag conf: mouse HTR2A agonists, beta-arrestin recruitment, confirmation, cell-based, luminescence, CHO-K1 PathHunter, triplicate; shares compounds with HTR2A ag; DMSO 0%, 30 µM serotonin 100%; activation, % at 7.6 µM; 2,300 compounds, 19% hits; AID 624381, 2012;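 active = mean activation across triplicates above the hit threshold derived in the original primary screen, cut at about 15% in these data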
# Active calls of the source: *; ? = inconclusive; · = no result shown.
SMILES,Insulin prom up,Calb FLC,beta cell repl,SR-BI uptake up,HTR2A ag,SR-BI HDL uptake,MOR ag counter,m5-HT2A ag conf
O=C(C[n+]1ccc(C(=O)NCc2ccccc2)cc1)c1ccc(Cl)cc1,·,-3,0,12,-7,-12,·,·
CCOC(=O)[C@H]1[C@H]2COc3ccccc3[C@@H]2N2C(=O)c3cc(F)c(F)cc3NC(=O)[C@@]12C,·,·,-1,8,15*,-8,0,2
OCC[C@H]1C[C@H](O)[C@@H](O)[C@@]2(Cc3ccccc3CO2)O1,·,·,-3,26,17*,-26,0,1
CCCC(=O)Nc1c(-c2ccccc2)c(=O)c(C)nn1-c1ccc(Cl)cc1,-0.27,-3,-5,37,15*,-37,-1,-3
Cc1ccc(N(CC(=O)NC(C)(C)C)C(=O)CNC(=O)c2cccs2)c(C)c1,-0.16,0,5,12,-1,-12,·,·
Cc1ccc(SCCN)cc1C,-0.66,-7,-2,15,21*,-15,0,13
O=C(CCCCCCCC(=O)N1CCCC1)N1CCCC1,·,·,·,7,-1,-7,·,·
Cc1ccc(S(=O)(=O)NCCC(=O)NCc2ccccn2)cc1,·,6,-2,8,0,-8,·,·
O=C(COc1ccccc1)NC1CCSC1=O (stereo not given),-0.1,2,3,28,21*,-28,-1,-3
C[C@@H](O)C#Cc1ccc2c(c1)O[C@H](CN(C)C(=O)Nc1ccccc1)[C@@H](C)CN([C@@H](C)CO)S2(=O)=O,·,·,·,·,15*,·,0,8
O=C(Nc1ccc(F)cc1)C(c1cc2ccccc2o1)N1CCN(CC(=O)N2CCCC2)CC1 (stereo not given),·,·,·,·,27*,·,-1,-5
O=C(O)c1ccc2c(c1)C(=O)N(c1ccc(OCc3ccccc3)cc1)C2=O,·,-12,0,15,17*,-15,0,0
CCN(CC)CCCCNc1ncc2cc(-c3cc(OC)cc(OC)c3)c(NC(=O)NC(C)(C)C)nc2n1,·,5,-8,-27,0,27,·,·
COc1ccc(CCN2CC(C(=O)NCc3cccc4[nH]ccc34)CCC2=O)cc1 (stereo not given),·,-6,1,12,2,-12,·,·
Nc1c(-c2ccccn2)cnn1-c1nc(-c2ccc(F)cc2)cs1,0.1,22,-5,-66,8,66,·,·
COc1ccc(NC(=O)C2CCN(c3nc(-c4ccc(OC)cc4)no3)CC2)cc1,·,-1,-3,-41,17*,41,0,0
Cc1cc2nc(C(C)(C)C)c(Cc3ccccc3)n2c(C)c1Br,·,·,·,·,-2,·,·,·
CN1C(=O)NC(c2ccc(O)cc2)C2=C1CN(c1ccc(O)cc1)C2=O (stereo not given),-0.13,-11,0,25,20*,-25,-1,-4
CC(=O)Nc1ccc(S(=O)(=O)Nc2ccc(=O)n(Cc3ccc(Cl)c(Cl)c3)c2)cc1,-0.71,-3,0,·,-5,·,·,·
CC1CC(C)CN(C(=O)c2ccc3nc[nH]c3c2)C1 (stereo not given),·,-6,-1,-10,16*,10,-1,-3
COc1ccc(C(O)c2nc(-c3cccc(O)c3)cs2)cc1 (stereo not given),·,·,·,·,17*,·,-1,-1
Clc1ccc(NCc2ccsc2)cc1,·,-92,-3,·,·,·,·,·
COc1ccc(CN(C)C(=O)C2CCN(S(=O)(=O)c3cccs3)CC2)cc1F,·,·,2,12,-6,-12,·,·
CCc1ccc(NC(=O)c2sccc2-n2cccc2)cc1,-0.82,9,-4,-66,15*,66,0,-5
c1ccc(Nc2nc(N3CCNCC3)nc(N3CCOCC3)n2)cc1,-2.1,-1,-5,-26,23*,26,0,12
SMILES,Insulin prom up,Calb FLC,beta cell repl,SR-BI uptake up,HTR2A ag,SR-BI HDL uptake,MOR ag counter,m5-HT2A ag conf
O=c1ccn(CCOc2ccc(Cl)cc2)c(=O)[nH]1,·,-4,-2,1,-1,-1,·,·
CC1CN(CCc2ccccc2)c2nc3c(c(=O)n(CC(N)=O)c(=O)n3C)n2C1 (stereo not given),·,-1,-3,34,5,-34,·,·
O=C(Nc1ccc2[nH]ccc2c1)c1cccs1,0.07,2,-3,·,15*,·,0.9*,2
COC(=O)[C@@H]1C[C@@]2(O)[C@H](O)[C@H](O)[C@H](O)C[C@H]2N1CC(c1ccccc1)c1ccccc1,1.1,-2,-1,23,20*,-23,-1,0
COC(=O)c1cc(=O)nc(NNC(C)=O)s1,·,·,·,·,3,·,·,·
Cc1ccc(S(=O)(=O)N2CCN(C(=O)Cc3c(F)cccc3Cl)CC2)cc1,·,2,0,8,0,-8,·,·
CCCCn1c(N)c(N(CCOC)C(=O)c2c(CC)noc2C)c(=O)[nH]c1=O,·,·,3,23,7,-23,·,·
O=C(CN1CCN(C(=O)c2ccc(-c3nc4ccccc4s3)o2)CC1)Nc1ccc(F)cc1,·,·,-4,-27,-3,27,·,·
O=C(c1cccnc1)N1CCN(S(=O)(=O)c2ccc(Cl)cc2)CC1,0.07,-14,-2,·,15*,·,-1,-3
Cc1ccc(C)c(C(=O)CCC(=O)Nc2cccnc2)c1,·,3,2,15,15*,-15,0,0
NCCCC[C@H]1CNC(=S)N1CCc1cccc(F)c1,0.19,-15,1,-11,0,11,·,·
CC1(C(=O)Nc2ccc3c(c2)OCCO3)CSCC(=O)N1Cc1ccco1 (stereo not given),·,·,·,·,4,·,·,·
COc1ccc(N2C(=S)N=C(Nc3cccc(C)c3)C23CCCCC3)cc1,-0.61,?,0,14,0,-14,·,·
COc1ccc(-c2csc(Nc3cc(C)ccn3)n2)cc1OC,·,19,-3,·,-3,·,·,·
CN(C)C(=O)c1ccc(NC(=O)c2cccc(S(=O)(=O)N3CCCc4ccccc43)c2)cc1,·,-3,-2,-37,-1,37,·,·
